Source: PubChem BioAssay
RBBP9 inhibitor = human RBBP9 inhibitors, primary screen, biochemical, fluorescence polarization, FP-Rh probe, HTS | Serine hydrolase RBBP9 (Homo sapiens), O75884 | recombinant RBBP9 | inhibition, % at 7.94 µM | 0.2% of 220,000 active | AID 1515, 2009;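 active = inhibition above the campaign mean of all tested compounds plus 3 SD, cut at about 14% in these data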;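 note: plate controls were DMSO wells with RBBP9 for no effect and wells lacking RBBP9 protein for full effect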
Target sequence (O75884 whole entry, looked up): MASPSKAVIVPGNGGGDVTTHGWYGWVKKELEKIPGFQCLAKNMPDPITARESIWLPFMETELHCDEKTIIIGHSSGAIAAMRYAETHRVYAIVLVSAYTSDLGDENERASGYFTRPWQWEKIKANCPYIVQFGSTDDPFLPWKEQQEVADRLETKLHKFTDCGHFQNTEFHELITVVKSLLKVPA
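System: RBBP9 protein | Quantity: 2.5 µM RBBP9 dispensing solution, before mixing | Reagent: FP-Rh probe, 375 nM dispensing solution | Timing: Enzyme-compound preincubation 30 min, then probe labeling 45 min, 25 °C | Measured by: Fluorescence polarization | Read-out: % inhibition | Replication: One well per compound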
LYPLA2 inh = LYPLA2 inhibitors, primary screen, counter-screen for PME1 inhibitor project, biochemical, fluorescence polarization, FP-Rh probe ABPP. Acyl-protein thioesterase 2 (Homo sapiens), O95372. recombinant LYPLA2. inhibition, % at 5.9 µM. 0.38% of 320,000 active;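 active = inhibition above the screen-wide mean plus 3 SD, limit set per campaign, cut at about 26% in these data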;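 note: 0% = LYPLA2 with DMSO and 100% = wells lacking LYPLA2 enzyme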
Target sequence (O95372 whole entry, looked up): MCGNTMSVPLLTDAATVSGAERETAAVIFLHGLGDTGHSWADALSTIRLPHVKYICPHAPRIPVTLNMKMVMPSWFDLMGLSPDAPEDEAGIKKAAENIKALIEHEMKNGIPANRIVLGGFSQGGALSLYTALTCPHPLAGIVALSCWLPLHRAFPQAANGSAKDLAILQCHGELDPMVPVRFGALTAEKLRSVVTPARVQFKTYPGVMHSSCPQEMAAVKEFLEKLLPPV
LYPLA1 counter = LYPLA1 inhibitors, primary screen, counter-screen for PME1 inhibitor project, biochemical, fluorescence polarization, FP-Rh probe ABPP | recombinant LYPLA1 | 0.16% of 320,000 active | AID 2174, 2009 | inhibition, % at 5.9 µM | Acyl-protein thioesterase 1 (Homo sapiens), O75608;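 active = inhibition above the mean of all tested compounds plus 3 SD, set per campaign, cut at about 14% in these data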;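 note: inhibitors block serine hydrolase probe labeling of LYPLA1 so polarization falls; 0% = enzyme with DMSO and 100% = wells lacking LYPLA1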
Target sequence (O75608 whole entry, looked up): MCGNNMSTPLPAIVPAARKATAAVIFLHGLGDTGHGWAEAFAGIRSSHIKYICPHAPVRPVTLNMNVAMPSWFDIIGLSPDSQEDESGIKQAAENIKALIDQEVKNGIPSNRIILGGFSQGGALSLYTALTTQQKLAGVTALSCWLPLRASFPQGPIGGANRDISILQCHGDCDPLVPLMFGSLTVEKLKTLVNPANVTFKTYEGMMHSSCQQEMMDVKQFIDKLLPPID
PME-1 primary = PME-1 inhibitors via competitive probe labeling, primary screen, biochemical, fluorescence polarization, FP-Rh probe, HTS. Protein phosphatase methylesterase 1 (Homo sapiens), Q9Y570. recombinant PME-1. inhibition, % at 5.9 µM. 0.53% of 320,000 active. AID 2130, 2009;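 active = inhibition above the campaign mean of all compounds plus 3 SD, cut at about 26% in these data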;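 note: competitive labeling of PME-1 active site by serine hydrolase directed probe; 0% = PME-1 with DMSO and 100% = wells lacking PME-1 enzyme; inhibitors block probe labeling so polarization falls and inhibition rises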
Fam108B counter = mouse Fam108B serine hydrolase inhibitors, primary screen, counter-screen for RBBP9 inhibitor project, biochemical, fluorescence polarization | recombinant Fam108B, FP-Rh probe fluorescence polarization | inhibition, % at 9.51 µM | 0.33% of 300,000 active;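 active = inhibition above the screen mean inhibition plus 3 SD, computed separately per campaign, cut at about 18% in these data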;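 note: inhibitors lower polarization as less probe binds the enzyme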
The depositor's hits bear a star; . = no result shown. Only some compounds are listed: those with a hit (about 0.99% of all), similar ones and a draw of the others.

SMILES | RBBP9 inhibitor | LYPLA2 inh | LYPLA1 counter | PME-1 primary | Fam108B counter
NC(=O)c1ccccc1OCC(=O)Nc1ccc(Cl)c(Cl)c1 | -6 | -3 | -10 | -25 | -7
Cc1ccc(C2C(C#N)=C(N)SC(N)=C2C#N)cc1 | -10 | . | . | . | .
Oc1cccc(/C=N/Nc2cc(N3CCCC3)nc(N3CCCC3)n2)c1 | -6 | 5 | -7 | 31* | 8
COc1ccc(S(=O)(=O)N2CCCCCC2)cc1NC(=O)Cc1cc(OC)c(OC)c(OC)c1 | -7 | -2 | -4 | 57* | 3
Cc1ccc(S(=O)(=O)N2CCOCC2)cc1NC(=O)COC(=O)c1cccnc1Cl | 0 | 5 | 2 | 29* | 4
Cc1[nH]c2ccccc2c1/C=N/Nc1nc(Nc2ccccc2)nc(N2CCOCC2)n1 | -9 | -1 | -9 | 39* | 12
CCC1(C)Cc2c(sc3nc(NN)n(C)c(=O)c23)CO1 (stereo not drawn) | -8 | -3 | -6 | 37* | 2
O=C(c1ccc2nc(-c3ccco3)c(-c3ccco3)nc2c1)N1CCN(c2ccccc2)CC1 | 6 | 6 | 0 | 4 | 0
Cc1ccc(NC(=O)COC(=O)c2c[nH]c3ccccc23)cc1C | . | -5 | 0 | -2 | .
CCOc1ccc(N=Nc2c(=O)[nH]n3c(=O)cc(C)[nH]c23)cc1 | 32* | 6 | 2 | 5 | -2
COc1ccc(/C=C2\Oc3cc(OCC(=O)N4CCC[C@H]4C(=O)O)ccc3C2=O)c(OC)c1 | . | 2 | -2 | 1 | 0
COCCN=c1scc(C)n1/N=C/C1CC2C=CC1C2 (stereo not drawn) | -1 | 2 | 2 | 3 | 2
O=c1[nH]c(C2CCN(S(=O)(=O)c3ccc(C(F)(F)F)cc3)CC2)nc2c1nnn2Cc1ccc(F)cc1 | . | 2 | -3 | 68* | -3
COc1ccccc1-n1cc(C(=O)NCC(=O)NCc2ccc(F)cc2)c2ccccc2c1=O | 2 | 4 | 0 | 6 | 4
Cc1ccc(S(=O)(=O)CCC(=O)NCCN2C(=O)S/C(=C\c3ccccc3)C2=O)cc1 | -4 | 0 | 1 | 35* | -3
Cn1c(N)c(C(=O)CSc2nc3ccccc3[nH]2)c(=O)n(C)c1=O | -7 | 3 | -1 | 1 | 2
O=C(N/N=C1/C(=O)c2cccc3cccc1c23)c1ccc(Cl)cc1 | -2 | 31* | 6 | 7 | 10
Cc1ccc(N/N=C(\C#N)C(N)=S)c(C)c1 | -4 | 4 | -3 | 93* | 5
COc1cc2c(c(OC)c1OC)-c1ccc(NC(=O)c3ccc(F)cc3)c(=O)cc1[C@@H](NC(C)=O)CC2 | . | 0 | -3 | 31* | 25*
CCOC(=O)Cc1csc(NC(=O)c2sc3nc4cc(C)ccc4cc3c2N)n1 | -2 | 0 | -1 | 46* | 4
O=C(Nc1ccc(N2CCN(C(=O)c3ccco3)CC2)cc1)c1ccc(Br)cc1 | . | -1 | 1 | -10 | -3
C/C(=N\NC(=O)c1cccc(N/N=C(\C)c2cc(O)ccc2O)c1)c1cc(O)ccc1O | 4 | -16 | -22 | 4 | 30*
CCn1cc(C(=O)NCCCN2CCCC(C)C2)c(=O)c2cc(S(=O)(=O)N(C)C3CCCCC3)ccc21 (stereo not drawn) | . | -4 | -2 | 52* | -7
N#CCSc1nc2c(cc1C#N)CCCCCC2 | -3 | -5 | 0 | 44* | -2
COc1ccc(/C=N/Nc2nc3ccccc3o2)cc1O | -1 | -8 | -3 | 48* | 1
SMILES | RBBP9 inhibitor | LYPLA2 inh | LYPLA1 counter | PME-1 primary | Fam108B counter
Cc1cc(NC(=O)C(C)SCC(=O)Nc2cc(Cl)ccc2N2CCN(C)CC2)no1 (stereo not drawn) | . | 2 | 0 | -3 | 3
O=C(COc1ccccc1Cl)N1CCN(c2ccc([N+](=O)[O-])c(N3CCCCC3)c2)CC1 | -8 | 1 | 12 | -3 | -2
O=[N+]([O-])c1ccc(N/N=C/c2ccc(O)c(O)c2O)c(S(=O)(=O)N2CCOCC2)c1 | -1 | . | . | . | .
CC(=O)Nc1ccc(NC(=O)c2c(C)noc2C)cc1 | . | -2 | -2 | 1 | 2
CCN1/C(=C/C=C/c2oc3ccc4ccccc4c3[n+]2CC)Oc2ccc3ccccc3c21 | -26 | -33 | 58* | -57 | 118*
CC(=O)Cc1cc(O)c2ccccc2c1OC(=O)c1ccc(Br)cc1 | -7 | -6 | -3 | 28* | 2
COc1ccccc1N(Cc1ccccc1)S(=O)(=O)c1cc(C(=O)O)ccc1Cl | -6 | -1 | -1 | -4 | -3
CC(=O)c1cnc2c(-c3ccccc3)c(-c3ccccc3)nn2c1C | . | -2 | 3 | 5 | 3
Nc1c(C(=O)Nc2cccc(C(=O)O)c2)sc2nc3c(cc12)CCCC3 | . | 1 | -2 | 26* | 5
O=c1ccc(-c2ccccc2)nn1Cc1ccc(Cl)cc1 | . | 38* | -3 | 4 | -4
CS(=O)(=O)N1N=C(c2ccccc2)CC1c1ccc2c(c1)OCO2 (stereo not drawn) | -7 | -11 | -9 | 28* | -7
CC#CCN1c2ccccc2[C@]23C[C@@H](C(=O)OC)N(C(=O)c4cc(C)oc4C)C2=NC(C(=O)OC)=C(C(=O)OC)[C@H]13 | . | 3 | 1 | 28* | 0
Cc1cc([N+](=O)[O-])ccc1-c1ccc(C2Nc3ccccc3C(=O)N2O)o1 (stereo not drawn) | -11 | -7 | -7 | 37* | -1
Cc1ccc(C(C(=O)NC(C)(C)C)N(Cc2cccnc2)C(=O)C(=O)NC2CCCCC2)o1 (stereo not drawn) | -7 | 0 | -3 | -2 | 0
Cc1cc(C)c2c(N)c(C(=O)NN)sc2n1 | 7 | 5 | 12 | 32* | 6
Oc1ccc(/C=C/c2ccc3ccccc3n2)cc1 | 1 | 1 | 6 | 28* | 6
C/C(=N\Nc1ccc(S(=O)(=O)Nc2ccccc2)cc1[N+](=O)[O-])c1ccc(N2CCOCC2)cc1 | -6 | 7 | -3 | 6 | 4
O=[N+]([O-])c1ccc(N/N=C/c2cccc(O)c2O)c(S(=O)(=O)N2CCOCC2)c1 | -14 | -5 | -11 | 31* | -6
CCOCc1cnc(C)nc1NCC(=O)c1c(C)[nH]c2cc(C)ccc12 | -12 | 3 | 1 | 2 | 1
Brc1ccc(/C=N/Nc2nc3ccccc3o2)cc1 | . | 4 | -3 | 31* | -6
O=C(C1CCCCC1)N1CCC(c2nc3c(nnn3Cc3c(F)cccc3Cl)c(=O)[nH]2)CC1 | -12 | 2 | 4 | -1 | -4
COc1cc(-c2nc(CN(C)C(C)c3ccncn3)c(C)o2)ccc1F (stereo not drawn) | -10 | 0 | -3 | 1 | 2
CCCOC(=O)CC1C(=O)NCCN1C(=O)OC(C)(C)C (stereo not drawn) | -5 | -3 | 0 | 0 | 0
CCN(CC)S(=O)(=O)c1cccc(-c2nnc(SCCCC(=O)c3ccccc3)o2)c1 | -17 | -3 | 2 | 2 | -8
Oc1ccccc1/C=N/Nc1ccccc1 | -7 | 3 | -2 | 1 | 1
Cc1noc(C)c1C(=O)OCC(=O)Nc1cccc(S(N)(=O)=O)c1 | 2 | 2 | 3 | 5 | 3
